Reference: paper PMC8513424 (Laryngoscope Investigative Otolaryngology, 2021)
Like-named read-outs stand apart in the source and are kept apart here.

Tests used:
[1] = tested on: patients with NF2 or sporadic meningioma; experiment: Pilot 1 safety and tolerability; type: in vivo, human
How it was run: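 Pilot 1 was a subset of a phase I, 3 + 3 dose-escalation study of the oral test compound in solid tumors. Dosing started at 30 mg three times weekly for 3 weeks, then 1 week off, per 28-day cycle. Adults (≥18 y, ECOG 0-1) had NF2-associated or sporadic VS/meningioma with ≥15% volumetric growth on pre-enrollment MRI. Toxicities were graded by CTCAE v4.0.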

[2] = Stability in whole blood kept on ice; type: in vitro ADME
schwannoma xenografts = details: cited from earlier work
[3] = tested on: NF2‐associated or sporadic VS or meningiomas; experiment: Pilot 1 tumor volumetric measurement by MRI; type: in vivo, human
VS and meningioma cells = details: cited from earlier work
human VS cells = details: cited from earlier work
[4] = tested on: p‐AKT, p‐S6 and p‐ERK in VS and meningioma; experiment: Pilot 2 fluorescent Western blotting of resected tumors; type: in vivo, human
How it was run: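 Patients took 40 mg of the test compound orally three times weekly for 3 weeks before resection. VS were split into peripheral capsule and center. Tumor lysates were run on fluorescent Western blots for p-AKT, total AKT, p-S6, total S6, p-ERK and total ERK. Phospho/total ratios were expressed as percent of an untreated banked VS or meningioma set as 100%.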

[5] = tested on: AKT phosphorylation in primary human VS cells; experiment: AKT phosphorylation in primary VS cells; type: cell-based; details: Figure S2
[6] = Pilot 2 plasma AR‐42 concentration by LC‐MS/MS; type: in vivo, human; details: 40 mg; for Concentration in plasma, Before surgery: mean of three trials
How it was run: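 Dosing was 40 mg orally three times weekly for 3 weeks before surgery. Venous blood was drawn at induction of anesthesia and again at tumor removal (about 3-4 h after surgery start). Plasma was separated by cold centrifugation and kept frozen. Drug was quantified by LC-MS/MS against a standard curve, as the mean of three runs. Pre-operative and removal-time levels were compared by paired t-test (P ≤ .05).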

[7] = tested on: patients with sporadic VS or meningioma; experiment: Pilot 2 safety and tolerability; type: in vivo, human
How it was run: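 Phase 0 pre-surgical study: 40 mg of the test compound orally three times weekly for 3 weeks before planned VS/meningioma resection. Adults >18 y had ECOG 0-1, normal organ and marrow function, and could swallow capsules. Excluded were pregnancy, malabsorption, chronic corticosteroids, prolonged QT, active infection, and concurrent antineoplastic therapy or radiotherapy.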

[8] = Patient 1.1, 837 days on AR‐42, Left parieto‐occipital Meningioma
[9] = Patient 1.1, 837 days on AR‐42, Right neck Schwannoma
[10] = Patient 1.1, Left parieto‐occipital Meningioma
[11] = Patient 1.1, Right IAC Schwannoma
[12] = Patient 1.1, Right neck Schwannoma
[13] = Patient 1.2, 84 days on AR‐42, Right intradural C1 Meningioma
[14] = Patient 1.2, Left trigeminal Schwannoma
[15] = Patient 1.2, Right intradural C1 Meningioma
[16] = Patient 1.4, 275 days on AR‐42, Left IAC Schwannoma
[17] = Patient 1.4, 275 days on AR‐42, Left posterior fossa Meningioma
[18] = Patient 1.4, Left IAC Schwannoma
[19] = Patient 1.4, Left posterior fossa Meningioma
[20] = Patient 1.4, Let foramen magnum Meningioma
[21] = Patient 1.4, Right IAC Schwannoma
[22] = Patient 1.4, Right anterior falx Meningioma
[23] = Patient 1.5, 134 days on AR‐42, Right petroclinoid Meningioma
[24] = Patient 1.5, Right petroclinoid Meningioma
[25] = Patient 1.6, 58 days on AR‐42, Right IAC Schwannoma
[26] = Patient 1.6, Left IAC Schwannoma
[27] = Patient 1.6, Right IAC Schwannoma
[28] = Patient 1.7, Left IAC Schwannoma
[29] = Patient 1.7, Left prepontine cistern Meningioma
[30] = post‐treatment vs on AR‐42, of 11
[31] = pre‐treatment to on‐treatment, of 15

CC(C)[C@H](C(=O)Nc1ccc(C(=O)NO)cc1)c1ccccc1 [AR‐42]
Dose‐limiting toxicity ([1]; Patient 1.7, 80 mg, after 10 days of treatment, or 5 doses): grade 4 psychiatric disorder | Tolerability ([1]; Pilot 1, 60 mg): generally well tolerated | Arrhythmias or QT prolongations ([1]; Pilot 1, 60‐80 mg): no reported arrhythmias or QT prolongations of any grade | Time stable in blood kept on ice [2]: more than 4 hours | AKT activation in schwannoma xenografts (schwannoma xenografts): decreased AKT activation | Apoptosis in schwannoma xenografts (schwannoma xenografts): induced apoptosis | Growth of schwannoma xenografts (schwannoma xenografts): inhibited the growth of schwannoma xenografts | Median on‐treatment estimated annual growth rate ([3]; 11 evaluable lesions): 22% | Median post‐treatment estimated annual growth rate ([3]; 11 evaluable lesions): 10% | % Volume growth on Rx [3, 8]: 54% | On Rx response [3, 8]: PD (progressive disease (>20% increase in volume)) | % Volume growth on Rx ([3]; Patient 1.1, 837 days on AR‐42, Right IAC Schwannoma): −2% | % Volume growth on Rx [3, 9]: 52% | On Rx response [3, 9]: PD (progressive disease (>20% increase in volume)) | Change in GR Pre to On Rx (%) [3, 10]: −128% | Change in GR Pre to post Rx [3, 10]: −26% | Est. annual growth rate On Rx (%) [3, 10]: 23% | Est. annual growth rate Post Rx [3, 10]: 125% | Change in GR Pre to On Rx (%) [3, 11]: −61% | Change in GR Pre to post Rx [3, 11]: −10% | Est. annual growth rate On Rx (%) [3, 11]: −1% | Est. annual growth rate Post Rx [3, 11]: 50% | Change in GR Pre to On Rx (%) [3, 12]: −69% | Change in GR Pre to post Rx [3, 12]: −79% | Est. annual growth rate On Rx (%) [3, 12]: 22% | Est. annual growth rate Post Rx [3, 12]: 12% | % Volume growth on Rx ([3]; Patient 1.2, 84 days on AR‐42, Left trigeminal Schwannoma): −9% | % Volume growth on Rx [3, 13]: 26% | On Rx response [3, 13]: PD (progressive disease (>20% increase in volume)) | Change in GR Pre to On Rx (%) [3, 14]: −54% | Change in GR Pre to post Rx [3, 14]: −11% | Est. annual growth rate On Rx (%) [3, 14]: −46% | Est. annual growth rate Post Rx [3, 14]: −3% | Change in GR Pre to On Rx (%) [3, 15]: 122% | Change in GR Pre to post Rx [3, 15]: −6% | Est. annual growth rate On Rx (%) [3, 15]: 138% | Est. annual growth rate Post Rx [3, 15]: 10% | % Volume growth on Rx [3, 16]: 60% | On Rx response [3, 16]: PD (progressive disease (>20% increase in volume)) | % Volume growth on Rx [3, 17]: −24% | On Rx response [3, 17]: PR (partial response (>20% decrease in volume)) | % Volume growth on Rx ([3]; Patient 1.4, 275 days on AR‐42, Let foramen magnum Meningioma): −19% | % Volume growth on Rx ([3]; Patient 1.4, 275 days on AR‐42, Right IAC Schwannoma): 9% | % Volume growth on Rx ([3]; Patient 1.4, 275 days on AR‐42, Right anterior falx Meningioma): 0% | Change in GR Pre to On Rx (%) [3, 18]: −10% | Change in GR Pre to post Rx [3, 18]: 20% | Est. annual growth rate On Rx (%) [3, 18]: 92% | Est. annual growth rate Post Rx [3, 18]: 122% | Change in GR Pre to On Rx (%) [3, 19]: −170% | Change in GR Pre to post Rx [3, 19]: −125% | Est. annual growth rate On Rx (%) [3, 19]: −37% | Est. annual growth rate Post Rx [3, 19]: 8% | Change in GR Pre to On Rx (%) [3, 20]: −158% | Change in GR Pre to post Rx [3, 20]: −138% | Est. annual growth rate On Rx (%) [3, 20]: −30% | Est. annual growth rate Post Rx [3, 20]: −10% | Change in GR Pre to On Rx (%) [3, 21]: −133% | Est. annual growth rate On Rx (%) [3, 21]: 18% | Change in GR Pre to On Rx (%) [3, 22]: 0% | Change in GR Pre to post Rx [3, 22]: 0% | Est. annual growth rate On Rx (%) [3, 22]: 0% | Est. annual growth rate Post Rx [3, 22]: 0% | % Volume growth on Rx [3, 23]: 104% | On Rx response [3, 23]: PD (progressive disease (>20% increase in volume)) | Change in GR Pre to On Rx (%) [3, 24]: 41% | Change in GR Pre to post Rx [3, 24]: −232% | Est. annual growth rate On Rx (%) [3, 24]: 241% | Est. annual growth rate Post Rx [3, 24]: −32% | % Volume growth on Rx ([3]; Patient 1.6, 58 days on AR‐42, Left IAC Schwannoma): 15% | % Volume growth on Rx [3, 25]: 40% | On Rx response [3, 25]: PD (progressive disease (>20% increase in volume)) | Change in GR Pre to On Rx (%) [3, 26]: 64% | Change in GR Pre to post Rx [3, 26]: 32% | Est. annual growth rate On Rx (%) [3, 26]: 93% | Est. annual growth rate Post Rx [3, 26]: 61% | Change in GR Pre to On Rx (%) [3, 27]: 187% | Est. annual growth rate On Rx (%) [3, 27]: 245% | % Volume growth on Rx ([3]; Patient 1.7, 10 days on AR‐42, Left IAC Schwannoma): 4% | % Volume growth on Rx ([3]; Patient 1.7, 10 days on AR‐42, Left prepontine cistern Meningioma): −9% | Change in GR Pre to On Rx (%) [3, 28]: 13% | Est. annual growth rate On Rx (%) [3, 28]: 50% | Change in GR Pre to On Rx (%) [3, 29]: −120% | Est. annual growth rate On Rx (%) [3, 29]: −113% | Share of tumors with stable growth ([3]; estimated percent annual growth rates): 20% | Meningiomas progressed on AR‐42 ([3]; of 7 meningiomas): three | Meningiomas stable or regressed on AR‐42 ([3]; of 7 meningiomas): Four | VS progressed on AR‐42 ([3]; of 8 VS): three | VS stable on AR‐42 ([3]; of 8 VS): Five | Tumors with stable disease on AR‐42 ([3]; of 15 evaluable tumors): eight | Share of tumors with partial response ([3]; of 15 tumors): 7% | Decrease in volume of the tumor with partial response ([3]; on AR‐42): 24% | Duration of partial response ([3]; posterior fossa meningioma of Patient 1.4): 3 years | Tumors that rebounded in growth rate (increased more than 20%) after termination [3, 30]: 4 | Tumors with growth rate decreased after termination [3, 30]: 3 | Tumors with growth rate not changed after termination [3, 30]: 4 | Tumors with increased growth rates (>20% increase) [3, 31]: four | Tumors with reduced growth rates (>20% decrease in growth rate) [3, 31]: eight | Tumors with stable growth rates (± <20% change) [3, 31]: three | Median reduction in annual growth rate ([3]; pre‐treatment to on‐treatment, P = 0.259): −54% | Apoptosis (VS and meningioma cells): triggered apoptosis | Cell cycle effect (VS and meningioma cells): induced cell‐cycle arrest at G2/M | p‐AKT levels (VS and meningioma cells): decreased p‐AKT levels | IC50 (human VS cells; read-out: IC50, growth inhibition of human VS cells): 500 nM | IC50 (human VS cells; read-out: IC50 for schwannomas, previous in vitro studies): ~500 nM | p‐S6 in meningioma ([4]; Patient 2.7, vs untreated meningioma): reduction in p‐S6 | p‐AKT in meningioma ([4]; Patient 2.7, vs untreated meningioma tumors): not reduced | Levels of p‐ERKs and p‐S6 in AR‐42‐treated VS ([4]; vs untreated VS, 40 mg): substantially reduced in three of four | p‐AKT levels in AR‐42‐treated VS tumors ([4]; vs untreated VS, 40 mg): decreased p‐AKT levels in three of four | AKT phosphorylation in primary human VS cells [5]: reduced AKT phosphorylation | Concentration in plasma, At tumor removal ([6]; Patient # 2.1 (VS)): 303.7 nM | Concentration in plasma, Before surgery ([6]; Patient # 2.1 (VS)): 362.3 nM | Concentration in plasma, At tumor removal ([6]; Patient # 2.2 (VS)): 121.1 nM | Concentration in plasma, Before surgery ([6]; Patient # 2.2 (VS)): 224.2 nM | Concentration in plasma, At tumor removal ([6]; Patient # 2.4 (VS)): 36.8 nM | Concentration in plasma, Before surgery ([6]; Patient # 2.4 (VS)): 61.8 nM | Concentration in plasma, At tumor removal ([6]; Patient # 2.6 (VS)): 3.4 nM | Concentration in plasma, Before surgery ([6]; Patient # 2.6 (VS)): 3.5 nM | Concentration in plasma, At tumor removal ([6]; Patient # 2.7 (meningioma)): 72.9 nM | Concentration in plasma, Before surgery ([6]; Patient # 2.7 (meningioma)): 99.1 nM | Plasma concentration of AR‐42 ([6]; first three patients with VS, before and at tumor removal): 62 to 360 nM | Plasma level after anesthesia ([6]; patient with meningioma): 73 nM | Plasma level before anesthesia ([6]; patient with meningioma): 99 nM | Arrhythmias or QT changes ([7]; Pilot 2, 40 mg): no arrhythmias or QT changes | Grade 3 or 4 toxicities ([7]; Pilot 2, 3 weeks at 40 mg): no grade 3 or 4 toxicities
